Legend:
[1] = test system: WASF3 phosphorylation in MDA-MB-231 cells; conditions: inactivation of HSP90; cited from earlier work
[2] = test system: breast and prostate cell lines; assay: Scratch wound; assay type: cell-based; conditions: scratch wound assay, compared with DMSO and scrambled peptide
KISS1 = KISS1 levels by western blot; assay type: cell-based; conditions: MDA-MB-231 cells, compared with scrambled peptides
[3] = test system: WASF3 phosphorylation in MDA-MB-231 cells; assay: WASF3 phosphorylation status; assay type: cell-based; conditions: for WASF3 phosphorylation levels: MDA-MB-231 cells in serum
Procedure, shortened: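 MDA-MB-231 cells were treated with stapled peptides, the scrambled control peptide, or the HSP90 inhibitor 17-AAG for comparison. WASF3 was immunoprecipitated, with IgG IP as the negative control. Immunoblots were probed with the PY20 antibody for phosphorylation and with WASF3 antibody for total protein.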

CYFIP1 [4] = assay: CYFIP1 protein levels by western blot; assay type: cell-based; conditions: 24 hours treatment
CYFIP1 [5] = biological target: CYFIP1 (Homo sapiens, UniProt Q7L576); assay: Avidin-biotin pull down with biotinylated stapled peptides, western blot; assay type: binding; conditions: 2.5 µM versus 10 µM biotinylated peptide, MDA-MB-231 cells
Sequence of CYFIP1 (Homo sapiens, UniProt Q7L576) (Q7L576 whole entry): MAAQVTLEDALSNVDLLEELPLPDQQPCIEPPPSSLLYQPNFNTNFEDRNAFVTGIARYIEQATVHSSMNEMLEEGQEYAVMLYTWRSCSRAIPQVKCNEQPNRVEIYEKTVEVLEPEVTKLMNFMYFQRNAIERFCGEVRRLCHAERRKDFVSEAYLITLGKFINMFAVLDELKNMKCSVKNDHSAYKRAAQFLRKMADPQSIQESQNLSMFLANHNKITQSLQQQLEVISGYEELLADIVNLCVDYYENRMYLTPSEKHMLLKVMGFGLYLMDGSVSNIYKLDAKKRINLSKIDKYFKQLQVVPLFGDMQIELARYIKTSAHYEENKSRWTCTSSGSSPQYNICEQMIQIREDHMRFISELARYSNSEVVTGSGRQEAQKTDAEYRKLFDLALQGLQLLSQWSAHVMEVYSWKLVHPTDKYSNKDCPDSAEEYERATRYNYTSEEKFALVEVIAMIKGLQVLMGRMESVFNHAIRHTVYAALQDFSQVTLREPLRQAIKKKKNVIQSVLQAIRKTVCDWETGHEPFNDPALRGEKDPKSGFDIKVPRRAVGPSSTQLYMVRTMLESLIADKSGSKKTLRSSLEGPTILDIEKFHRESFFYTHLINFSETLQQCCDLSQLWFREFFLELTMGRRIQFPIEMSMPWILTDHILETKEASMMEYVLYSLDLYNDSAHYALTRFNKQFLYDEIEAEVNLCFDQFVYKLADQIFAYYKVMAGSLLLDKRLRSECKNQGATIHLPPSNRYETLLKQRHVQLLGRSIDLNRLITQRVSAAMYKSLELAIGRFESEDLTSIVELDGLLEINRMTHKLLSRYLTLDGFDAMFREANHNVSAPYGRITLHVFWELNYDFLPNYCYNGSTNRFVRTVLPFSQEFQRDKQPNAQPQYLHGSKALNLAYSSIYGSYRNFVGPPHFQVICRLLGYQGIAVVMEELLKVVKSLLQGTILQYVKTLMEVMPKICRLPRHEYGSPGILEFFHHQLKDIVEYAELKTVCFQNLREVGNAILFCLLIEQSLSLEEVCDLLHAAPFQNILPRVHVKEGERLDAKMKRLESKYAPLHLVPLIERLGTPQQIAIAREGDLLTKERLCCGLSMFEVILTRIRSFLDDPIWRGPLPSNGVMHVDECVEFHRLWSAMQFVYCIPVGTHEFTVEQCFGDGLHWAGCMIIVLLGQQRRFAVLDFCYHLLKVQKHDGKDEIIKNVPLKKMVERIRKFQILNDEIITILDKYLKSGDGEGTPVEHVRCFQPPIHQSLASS
Procedure, shortened: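 MDA-MB-231 cells exposed to biotin-labelled stapled test peptides at 2.5 or 10 µM, with biotinylated scrambled peptides as controls. Lysates incubated overnight at 4 °C with immobilised avidin resin. Pulled-down material resolved by SDS-PAGE and western blotted for CYFIP1.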

WASF3 = WASF3 protein levels by western blot; assay type: cell-based; conditions: MDA-MB-231 cells cultured in serum
WASF3-CYFIP1 complex = WASF3-CYFIP1 complex (Homo sapiens, UniProt Q7L576); assay: Immunoprecipitation of WASF3, western blot for CYFIP1; assay type: cell-based; conditions: MDA-MB-231 cells treated with peptide, IP of WASF3
Sequence of WASF3-CYFIP1 complex (Q7L576 whole entry): as above
Sequence of WASF3-CYFIP1 complex (Q9Y2A7 whole entry partner): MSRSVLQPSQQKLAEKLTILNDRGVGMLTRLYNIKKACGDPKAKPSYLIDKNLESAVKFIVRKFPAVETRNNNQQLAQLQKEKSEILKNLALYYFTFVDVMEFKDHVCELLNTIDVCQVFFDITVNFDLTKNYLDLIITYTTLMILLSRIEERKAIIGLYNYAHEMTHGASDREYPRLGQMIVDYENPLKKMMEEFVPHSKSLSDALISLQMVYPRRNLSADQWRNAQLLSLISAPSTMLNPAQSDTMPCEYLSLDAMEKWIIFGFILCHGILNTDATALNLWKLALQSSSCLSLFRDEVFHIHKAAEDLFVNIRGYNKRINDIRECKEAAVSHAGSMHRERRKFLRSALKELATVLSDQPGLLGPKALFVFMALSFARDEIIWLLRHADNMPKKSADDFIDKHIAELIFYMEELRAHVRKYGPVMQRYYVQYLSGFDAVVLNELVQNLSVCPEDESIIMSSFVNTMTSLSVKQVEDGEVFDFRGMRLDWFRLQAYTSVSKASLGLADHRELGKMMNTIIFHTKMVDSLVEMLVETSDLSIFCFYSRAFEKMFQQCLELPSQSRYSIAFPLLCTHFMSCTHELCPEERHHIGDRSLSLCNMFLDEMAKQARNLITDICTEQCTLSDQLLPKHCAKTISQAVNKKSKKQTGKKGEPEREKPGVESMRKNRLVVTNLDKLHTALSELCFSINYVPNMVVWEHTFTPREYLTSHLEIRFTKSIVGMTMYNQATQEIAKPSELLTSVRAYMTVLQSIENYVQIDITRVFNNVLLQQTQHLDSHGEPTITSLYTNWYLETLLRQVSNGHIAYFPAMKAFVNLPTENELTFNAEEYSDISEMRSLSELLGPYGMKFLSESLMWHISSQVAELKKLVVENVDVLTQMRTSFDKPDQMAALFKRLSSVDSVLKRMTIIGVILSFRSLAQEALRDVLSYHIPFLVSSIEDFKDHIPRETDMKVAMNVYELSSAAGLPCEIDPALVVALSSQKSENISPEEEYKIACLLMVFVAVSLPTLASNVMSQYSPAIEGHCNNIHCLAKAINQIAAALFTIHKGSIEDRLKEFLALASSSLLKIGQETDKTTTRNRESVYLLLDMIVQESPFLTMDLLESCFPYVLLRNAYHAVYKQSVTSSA

[6] = test system: breast or prostate cancer cells; assay: MTS cell proliferation assay; assay type: cell-based; conditions: 10 µM, over 24 hours
[7] = biological target: Rac1/2 binding to the WASF3 complex (Homo sapiens, UniProt Q7L576); assay: IP with WASF3 antibodies, western blot for Rac1/Rac2; assay type: cell-based; conditions: MDA-MB-231 cells
Sequence of Rac1/2 binding to the WASF3 complex (Q7L576 whole entry): as the sequence (Q7L576 whole entry) above
Sequence of Rac1/2 binding to the WASF3 complex (Q9Y2A7 whole entry partner): as the sequence (Q9Y2A7 whole entry partner) above
Procedure, shortened: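 MDA-MB-231 cells were left untreated or treated with stapled test peptides or a scrambled control peptide. Lysates were immunoprecipitated with anti-WASF3 antibody, and the immunocomplex was western blotted for Rac1 and Rac2.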

[8] = test system: breast and prostate cancer cells; assay: Transwell invasion assay; assay type: cell-based; conditions: for reduction of invasion potential: Transwell, 24 hours, 10 µM, compared with SCR peptides or DMSO; for dose dependence of suppression of cell invasion: high dose 10 µM versus low dose 2.5 µM

concentration dependence of CYFIP1 pull down (CYFIP1 [5]) | CYFIP1 in the WASF3 immunocomplex (WASF3-CYFIP1 complex) | Rac2 in the WASF3 IP [7] | Compound | WASF3 phosphoactivation [1] | migration potential / cell motility [2] | KISS1 levels (KISS1) | suppression of WASF3 phosphorylation compared with 17-AAG ([3]; MDA-MB-231 cells) | WASF3 phosphorylation levels [3] | intracellular levels of WASF3 or CYFIP1 (CYFIP1 [4]) | WASF3 protein levels (WASF3) | cell proliferation [6] | reduction of invasion potential [8] | dose dependence of suppression of cell invasion [8]
 |  |  | C=CCNC1=C2C[C@@H](C)C[C@H](OC)[C@H](O)[C@@H](C)/C=C(\C)[C@H](OC(N)=O)[C@@H](OC)/C=C\C=C(/C)C(=O)NC(=CC1=O)C2=O [17-AAG] | reduced WASF3 phosphoactivation |  |  |  |  |  |  |  |  | 
concentration-dependent | not present in the immunocomplex | could not be detected | LEK*TNS*LAKIIRQL (sidechain bridge or staple) [WAHM1] |  | significant reduction in cell motility | increased KISS1 levels | more efficient than the 17-AAG HSP90 inhibitor | dramatic decrease in WASF3 phosphorylation levels | did not affect intracellular levels of either WASF3 or CYFIP1 | without a reduction in WASF3 protein levels | no significant difference in cell proliferation | 50–75% | dose-dependent effect
concentration-dependent | not present in the immunocomplex |  | LEKKTN*TLA*IIRQL (sidechain bridge or staple) [WAHM2] |  | significant reduction in cell motility | increased KISS1 levels |  | dramatic decrease in WASF3 phosphorylation levels | did not affect intracellular levels of either WASF3 or CYFIP1 | without a reduction in WASF3 protein levels | no significant difference in cell proliferation | 50–75% | dose-dependent effect
 |  | present | SRA*LLI*TKIQNELK (sidechain bridge or staple) [SCR1] |  |  |  |  |  |  |  |  |  | 

Reference: article PMC4828974 (Cancer research, 2015)
